Measured values from ChEMBL document CHEMBL2396583, “Synthesis and anticancer activity of aminodihydroquinoline analogs: identification of novel proapoptotic agents” (Bioorg Med Chem Lett, 2013).
Activity calls are given as the source filed them. The calls are words filed in the database; no cut-off is given here.

Experiments:
[1] = system: MDA-MB-231; assay: Cytotoxicity against human MDA-MB-231 cells assessed as viable cells at 1 uM after 72 hrs by MTT assay in absence of serum relative to control; format: functional; settings: MDA-MB-231, 72 h, read-out: Activity
Summary of the method: (§1)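 MDA-MB-231 cells were seeded at 5000 per well in serum-containing medium and dosed the next day, with or without serum, at the stated concentrations (1 and 5 µM in the serum-free figure). After 72 h, MTT was added, formazan was dissolved in DMSO and absorbance read at 595 nm. Six wells per condition; viability expressed as % of DMSO control.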

[2] = system: MDA-MB-231; assay: Cytotoxicity against human MDA-MB-231 cells assessed as viable cells at 5 uM after 72 hrs by MTT assay in absence of serum relative to control; format: functional; settings: MDA-MB-231, 72 h, read-out: Activity; summary of the method: as §1
[3] = system: MDA-MB-231; assay: Cytotoxicity against human MDA-MB-231 cells assessed as cell viability after 72 hrs by MTT assay in absence of serum; format: functional, cell-based; settings: MDA-MB-231, 72 h; summary of the method: as §1
[4] = system: MDA-MB-231; assay: Cell cycle arrest in human MDA-MB-231 cells assessed as accumulation at S phase at 5 uM after 72 hrs by propidium iodide staining-based flow cytometric analysis in presence of serum (reference value: 14.49%); format: functional
[5] = system: MDA-MB-231; assay: Cytotoxicity against human MDA-MB-231 cells assessed as decrease in cell viability at 1 to 5 uM after 72 hrs by MTT assay in presence of serum; format: functional, cell-based; summary of the method: as §1
[6] = system: MDA-MB-231; assay: Cell cycle arrest in human MDA-MB-231 cells assessed as accumulation at subG1 phase at 5 uM after 72 hrs by propidium iodide staining-based flow cytometric analysis in presence of serum (reference value: 1.99%); format: functional
[7] = system: MDA-MB-231; assay: Cell cycle arrest in human MDA-MB-231 cells assessed as accumulation at G0/G1 phase at 5 uM after 72 hrs by propidium iodide staining-based flow cytometric analysis in presence of serum (reference value: 67.16%); format: functional
[8] = system: MDA-MB-231; assay: Cell cycle arrest in human MDA-MB-231 cells assessed as accumulation at S phase at 5 uM after 72 hrs by propidium iodide staining-based flow cytometric analysis in absence of serum (reference value: 6.19%); format: functional
[9] = system: MDA-MB-231; assay: Cell cycle arrest in human MDA-MB-231 cells assessed as accumulation at G2/M phase at 5 uM after 72 hrs by propidium iodide staining-based flow cytometric analysis in absence of serum (reference value: 6.53%); format: functional
[10] = system: MDA-MB-231; assay: Cell cycle arrest in human MDA-MB-231 cells assessed as accumulation at G0/G1 phase at 5 uM after 72 hrs by propidium iodide staining-based flow cytometric analysis in absence of serum (reference value: 84.87%); format: functional
[11] = system: MDA-MB-231; assay: Cell cycle arrest in human MDA-MB-231 cells assessed as accumulation at subG1 phase at 5 uM after 72 hrs by propidium iodide staining-based flow cytometric analysis in absence of serum (reference value: 2.15%); format: functional
[12] = system: MDA-MB-231; assay: Cell cycle arrest in human MDA-MB-231 cells assessed as accumulation at G2/M phase at 5 uM after 72 hrs by propidium iodide staining-based flow cytometric analysis in presence of serum (reference value: 15.82%); format: functional

Structure (SMILES) | viability at 1 µM [1] [%] | viability at 5 µM [2] [%] | IC50 [3] [µM] | also measured
CC1(C)CC(NCc2ccccc2)=Nc2ccc(Cl)cc21 | 88.8 | 68.1 |  | 
CN(C)CCCNC1=Nc2cc(Cl)ccc2C(C)(C)C1 | 68.4 | 46.3 | 4 | 
CCNC1=Nc2ccc(Cl)cc2C(C)(C)C1 | 89.7 | 85.1 |  | 
CN(C)CCNC1=Nc2ccc(Cl)cc2C(C)(C)C1 | 66.9 | 50.8 | 7 | 
CC1(C)CC(NCCCO)=Nc2ccc(Cl)cc21 | 84.5 | 84.2 |  | 
CCCNC1=Nc2ccc(Cl)cc2C(C)(C)C1 | 90.7 | 82.4 |  | 
CC1(C)CC(NCCCCO)=Nc2ccc(Cl)cc21 | 87.6 | 84.8 |  | 
CC1(C)CC(=S)Nc2ccc(Cl)cc21 | 85.7 | 94.3 |  | 
CCN(CC)CCCNC1=Nc2ccc(Cl)cc2C(C)(C)C1 | 53.3 | 36.1 | 2 | Activity [4]: 15.44%; Activity [5]: Active; Activity [6]: 1.64%; Activity [7]: 61.75%; Activity [8]: 4.48%; Activity [9]: 4.27%; Activity [10]: 86.24%; Activity [11]: 4.77%; Activity [12]: 20.48%
CC1(C)CC(=O)Nc2ccc(Cl)cc21 | 82.3 | 81.7 |  | 
CN(C)CCCNC1=Nc2ccc(Cl)cc2C(C)(C)C1 | 54.1 | 38 | 2.1 | Activity [4]: 14.76%; Activity [5]: Active; Activity [6]: 1.53%; Activity [7]: 64.06%; Activity [8]: 5.61%; Activity [9]: 4.73%; Activity [10]: 81.6%; Activity [11]: 7.63%; Activity [12]: 19.22%
CN(C)CCCNC1=Nc2cccc(Cl)c2C(C)(C)C1 | 60.5 | 43.9 | 4.8 | 
CNC1=Nc2ccc(Cl)cc2C(C)(C)C1 | 91.9 | 92.3 |  | 
CC1(C)CC(N)=Nc2ccc(Cl)cc21 | 80.5 | 81 |  | 
NC1=Nc2ccccc2C(c2ccccc2)C1 (stereo not given) | 86.6 | 86.3 |  | 
CC1(C)CC(NCCCN2CCOCC2)=Nc2ccc(Cl)cc21 | 91.4 | 70.3 |  | 
